Experiments:
[1] = target: T1, Delta-type opioid receptor (Homo sapiens, UniProt P41143); test: Inhibition of [35S]GTP-gamma-S binding to human delta opioid receptor expressed in CHO cells; assay type: functional, cell-based
Method in brief: (§1)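 CHO-expressed receptor membranes (10 µg) in 50 mM HEPES pH 7.4 with EDTA, 5 mM MgCl2, 30 µM GDP, DTT, 100 mM NaCl, PMSF, BSA and 0.1 nM [35S]GTPγS. Test drug at various concentrations, duplicate or triplicate, 90 min at 30 °C. Nonspecific binding with 10 µM GTPγS.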

[2] = target: T2, Cholecystokinin receptor (Homo sapiens) (UniProt P32239+P32238); test: Agonist activity at CCK receptor of guinea pig ileum at 1 uM; assay type: functional, tissue-based; settings: Cavia porcellus, target entry is the homologue from another species
Method in brief: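 Guinea pig ileum LMMP strips (male Hartley), 20-mL baths, 1 g tension, oxygenated Krebs bicarbonate buffer, 37 °C. Tissue first challenged with 67 mM KCl to set maximal contraction. Test compound added to the bath; agonist activity taken as contraction height as a percentage of the maximal KCl contraction (A50).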

[3] = target: Mu-type opioid receptor (Rattus norvegicus) (UniProt P33535); test: (§2) Inhibition of [35S]GTP-gamma-S binding to rat mu opioid receptor expressed in CHO cells; assay type: functional, cell-based; method in brief: as §1
Chain of Mu-type opioid receptor (Rattus norvegicus) (P33535 whole entry): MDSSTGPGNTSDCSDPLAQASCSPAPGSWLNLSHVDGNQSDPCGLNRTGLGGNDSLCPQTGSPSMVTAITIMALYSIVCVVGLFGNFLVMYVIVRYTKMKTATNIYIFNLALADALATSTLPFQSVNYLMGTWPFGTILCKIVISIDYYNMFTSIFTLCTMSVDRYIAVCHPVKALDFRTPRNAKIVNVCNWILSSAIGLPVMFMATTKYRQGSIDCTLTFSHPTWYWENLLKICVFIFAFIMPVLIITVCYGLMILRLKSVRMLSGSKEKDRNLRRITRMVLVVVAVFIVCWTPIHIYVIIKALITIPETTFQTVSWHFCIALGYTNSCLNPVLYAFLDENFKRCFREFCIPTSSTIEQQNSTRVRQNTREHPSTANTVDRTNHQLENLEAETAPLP

[4] = target: T1, Delta-type opioid receptor; test: Displacement of [3H]DPDPE from human delta opioid receptor expressed in HN9.10 cells; assay type: cell-based
Method in brief: (§3)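 Membranes (50 µg) from HN9.10 neuroblastoma cells stably expressing rat MOR or human DOR. Buffer was 50 mM Tris pH 7.4 with bacitracin, bestatin, captopril, PMSF and 1 mg/mL BSA. Radioligand was [3H]DAMGO (MOR) or [3H]DPDPE (DOR), each 1.0 nM, with 10 test concentrations. Incubated 3 h at 25 °C, in duplicate. Nonspecific binding with 10 µM naloxone. Filtration, then scintillation counting.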

[5] = target: Delta-type opioid receptor (Mus musculus, UniProt P32300); test: Agonist activity at delta opioid receptor by inhibition of muscle contraction in electrically stimulated isolated mouse vas deferens; assay type: functional, tissue-based
Chain of Delta-type opioid receptor (Mus musculus, UniProt P32300) (P32300 whole entry): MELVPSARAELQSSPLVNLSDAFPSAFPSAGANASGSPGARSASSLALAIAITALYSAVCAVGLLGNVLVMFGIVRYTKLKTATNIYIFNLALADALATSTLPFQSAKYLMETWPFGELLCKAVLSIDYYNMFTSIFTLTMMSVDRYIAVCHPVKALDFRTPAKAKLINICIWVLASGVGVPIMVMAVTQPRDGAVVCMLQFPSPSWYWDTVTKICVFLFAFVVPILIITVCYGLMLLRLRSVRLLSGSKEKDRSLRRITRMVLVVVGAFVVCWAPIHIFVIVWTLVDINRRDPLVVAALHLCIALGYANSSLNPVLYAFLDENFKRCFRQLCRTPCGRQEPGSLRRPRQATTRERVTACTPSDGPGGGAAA
Method in brief: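 Male ICR mouse vasa deferentia in 20-mL baths, 0.5 g tension, oxygenated Mg-free Krebs at 37 °C; field stimulation 0.1 Hz, 2.0 ms single pulses, supramaximal voltage. Tissue integrity checked with DPDPE (10 nM). Compound added cumulatively until maximal inhibition. Inhibition taken as mean contraction height for 1 min before dosing versus height 3 min after. IC50 from Hill-equation fit by nonlinear least squares.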

[6] = target: T3, Cholecystokinin receptor type A (Homo sapiens, UniProt P32238); test: Displacement of [125I]CCK8 from human CCK1 receptor expressed in HEK293 cells; assay type: cell-based
T3 sequence (P32238 whole entry): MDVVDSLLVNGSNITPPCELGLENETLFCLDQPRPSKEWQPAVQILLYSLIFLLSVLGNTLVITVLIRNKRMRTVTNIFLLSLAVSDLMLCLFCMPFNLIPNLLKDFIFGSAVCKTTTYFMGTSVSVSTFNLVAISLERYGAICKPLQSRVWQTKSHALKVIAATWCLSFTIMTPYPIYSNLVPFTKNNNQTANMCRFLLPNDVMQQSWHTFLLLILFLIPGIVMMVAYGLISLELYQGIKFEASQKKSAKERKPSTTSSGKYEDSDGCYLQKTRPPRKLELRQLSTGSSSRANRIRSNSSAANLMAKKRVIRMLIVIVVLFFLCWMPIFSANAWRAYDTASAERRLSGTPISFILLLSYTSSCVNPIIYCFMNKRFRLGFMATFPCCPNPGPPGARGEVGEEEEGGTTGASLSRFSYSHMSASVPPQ

[7] = target: T4, Gastrin/cholecystokinin type B receptor (Homo sapiens, UniProt P32239); test: Displacement of [125I]CCK8 from human CCK2 receptor expressed in HEK293 cells; assay type: cell-based
T4 sequence (P32239 whole entry): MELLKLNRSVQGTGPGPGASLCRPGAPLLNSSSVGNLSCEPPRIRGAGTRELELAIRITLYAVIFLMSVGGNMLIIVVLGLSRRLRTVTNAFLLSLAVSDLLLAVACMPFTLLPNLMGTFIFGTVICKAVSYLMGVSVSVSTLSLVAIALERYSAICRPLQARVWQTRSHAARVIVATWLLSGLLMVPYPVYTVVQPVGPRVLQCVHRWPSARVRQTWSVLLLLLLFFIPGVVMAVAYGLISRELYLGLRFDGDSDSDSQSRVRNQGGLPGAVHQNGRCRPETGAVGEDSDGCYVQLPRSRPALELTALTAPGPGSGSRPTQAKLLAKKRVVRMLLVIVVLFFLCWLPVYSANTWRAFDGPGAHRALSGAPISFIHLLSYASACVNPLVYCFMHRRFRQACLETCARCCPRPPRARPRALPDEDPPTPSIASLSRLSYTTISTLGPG

[8] = target: T5, Mu-type opioid receptor (Rattus norvegicus, UniProt P33535); test: Displacement of [3H]DAMGO from rat mu opioid receptor expressed in HN9.10 cells; assay type: cell-based; method in brief: as §3
T5 sequence (P33535 whole entry): as the sequence (P33535 whole entry) above

[9] = target: T5, Mu-type opioid receptor; test: as §2; assay type: functional, cell-based; method in brief: as §1
[10] = target: T2, Cholecystokinin receptor (Homo sapiens); test: Antagonist activity at CCK receptor by inhibition of CCK8-induced muscle contraction in unstimulated GPI/LMMP; assay type: functional; settings: Cavia porcellus; target entry is the homologue from another species
Method in brief: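 Male Hartley guinea pig ileum LMMP strips, 1 g tension, oxygenated Krebs bicarbonate buffer, 37 °C; 67 mM KCl sets maximal contractility. Initial noncumulative CCK-8 dose-response curve built. Test compound added without electrical stimulation; 3 min later the CCK-8 curve was rebuilt at an antagonist dose giving about a 3-fold rightward shift. Ke is the antagonist concentration halving CCK-8 activity.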

[11] = target: Mu-type opioid receptor (Cavia porcellus, UniProt P97266); test: Agonist activity at mu opioid receptor by inhibition of muscle contraction in electrically stimulated isolated guinea pig ileum; assay type: functional, tissue-based
Chain of Mu-type opioid receptor (Cavia porcellus, UniProt P97266) (P97266 whole entry): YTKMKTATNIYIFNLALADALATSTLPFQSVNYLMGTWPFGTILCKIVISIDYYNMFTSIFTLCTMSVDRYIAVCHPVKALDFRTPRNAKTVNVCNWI
Method in brief: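 Longitudinal muscle–myenteric plexus strips from male Hartley guinea pig ileum, 1 g tension, oxygenated Krebs at 37 °C, 15 min equilibration. Stimulated at 0.1 Hz, 0.4 ms, supramaximal voltage. Integrity checked with PL-017 (10 nM). Compound added until maximal inhibition. Inhibition taken as contraction height 1 min before versus 3 min after dosing. IC50 from Hill-equation fit.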

T1 sequence (P41143 whole entry): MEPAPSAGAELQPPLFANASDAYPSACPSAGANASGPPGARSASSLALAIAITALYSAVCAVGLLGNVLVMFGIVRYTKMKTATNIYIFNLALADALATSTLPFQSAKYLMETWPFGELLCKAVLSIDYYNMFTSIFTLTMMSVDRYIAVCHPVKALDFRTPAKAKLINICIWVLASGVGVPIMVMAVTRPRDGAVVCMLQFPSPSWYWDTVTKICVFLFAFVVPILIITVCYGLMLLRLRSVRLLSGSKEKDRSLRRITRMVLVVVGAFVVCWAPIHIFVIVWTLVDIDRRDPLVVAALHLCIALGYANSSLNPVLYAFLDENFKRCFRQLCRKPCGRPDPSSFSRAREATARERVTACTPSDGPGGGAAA

SMILES | Emax [1] [%] | Activity [2] [%] | Emax [3] [%] | IC50 [4] [nM] | Ki [4] [nM] | EC50 [1] [nM] | IC50 [5] [nM] | IC50 [6] [nM] | Ki [6] [nM] | IC50 [7] [nM] | Ki [7] [nM] | IC50 [8] [nM] | Ki [8] [nM] | EC50 ([9]; read-out: EC50) [nM] | IC50 [11] [nM] | also measured
CCCC[C@H](NC(=O)[C@H](CC(=O)O)NC(=O)[C@H](Cc1ccccc1)NN[C@@H](Cc1ccccc1)C(=O)NCC(=O)N[C@H](C)C(=O)N[C@@H](Cc1ccc(O)cc1)C(=O)O)C(=O)N[C@H](Cc1cn(C(=O)OC2C3CC4CC(C3)CC2C4)c2ccccc12)C(=O)O (some centres not stated) | 61 | 0 | 60 |  |  |  |  |  |  |  |  |  |  |  |  | 
CCCC[C@@H](C(=O)N[C@@H](CC(=O)O)C(=O)N[C@@H](Cc1ccccc1)C(=O)NNC(=O)[C@H](Cc1ccccc1)NC(=O)CNC(=O)[C@@H](C)NC(=O)[C@@H](N)Cc1ccc(O)cc1)N(C)C(=O)[C@@H](Cc1c[nH]c2ccccc12)NC(=O)OC(C)(C)C |  |  |  | 2 | 0.82 | 26 | 42 | 1910 | 1900 | 1550 | 1500 | 47.9 | 20 | 0.64 |  | 
CCCC[C@H](NC(=O)[C@H](CC(=O)O)NC(=O)[C@H](Cc1ccccc1)NN[C@@H](Cc1ccccc1)C(=O)NCC(=O)N[C@H](C)C(=O)N[C@@H](Cc1ccc(O)cc1)C(=O)O)C(=O)N[C@@H](Cc1cn(C(=O)OC(C)(C)C)c2ccccc12)C(=O)O | 54 | 0 | 83 |  |  |  |  |  |  |  |  |  |  |  |  | Ke [10]: 14 nM
CCCC[C@H](NC(=O)[C@H](Cc1c[nH]c2ccccc12)NC(C)=O)C(=O)N[C@@H](CC(=O)O)C(=O)N(C)[C@@H](Cc1ccccc1)C(=O)NNC(=O)[C@H](Cc1ccccc1)NC(=O)CNC(=O)[C@@H](C)NC(=O)[C@@H](N)Cc1ccc(O)cc1 |  |  |  |  | 5.2 |  | 5.1 |  |  |  |  |  | 5.3 |  | 62 | Log IC50 [4]: -7.97; EC50 ([1]; cho): 0.53 nM; Log IC50 [8]: -7.96; EC50 ([9]; cho, read-out: EC50): 5.2 nM
CC(=O)N[C@@H](Cc1c[nH]c2ccccc12)C(=O)N[C@@H](CCCCNC(=O)Nc1ccccc1Cl)C(=O)N[C@@H](CC(=O)O)C(=O)N(C)[C@@H](Cc1ccccc1)C(=O)NNC(=O)[C@H](Cc1ccccc1)NC(=O)CNC(=O)[C@@H](C)NC(=O)[C@@H](N)Cc1ccc(O)cc1 |  |  |  |  | 0.48 |  | 26 |  |  |  |  |  | 0.92 |  | 200 | Log IC50 [4]: -8.95; EC50 ([1]; cho): 1.3 nM; Ki ([6]; hek293): 1000 nM; Log IC50 ([6]; hek293): -5.99; Ki ([7]; hek293): 1700 nM; Log IC50 ([7]; hek293): -5.76; Log IC50 [8]: -8.67; EC50 ([9]; cho, read-out: EC50): 15 nM
CCCC[C@H](NC(=O)[C@H](CC(=O)O)NC(=O)[C@H](Cc1ccccc1)NN[C@@H](Cc1ccccc1)C(=O)NCC(=O)N[C@H](C)C(=O)N[C@@H](Cc1ccc(O)cc1)C(=O)O)C(=O)N[C@H](Cc1cn(C(=O)OC(C)(C)C)c2ccccc12)C(=O)O | 100 | 0 | 170 |  |  |  |  |  |  |  |  |  |  |  |  | Ke [10]: 6.5 nM
CCCC[C@@H](C(=O)N[C@@H](Cc1cn(C(C)=O)c2ccccc12)C(=O)O)N(C(=O)Nc1ccccc1Cl)C(=O)[C@H](CC(=O)O)NC(=O)[C@H](Cc1ccccc1)N(C)N[C@@H](Cc1ccccc1)C(=O)NCC(=O)N[C@H](C)C(=O)N[C@@H](Cc1ccc(O)cc1)C(=O)O | 81 | 0 | 33 |  |  |  |  |  |  |  |  |  |  |  |  | Ke [10]: 150 nM
CCCC[C@H](NC(=O)[C@H](Cc1c[nH]c2ccccc12)NC(=O)OC(C)(C)C)C(=O)N[C@@H](CC(=O)O)C(=O)N[C@@H](Cc1ccccc1)C(=O)NNC(=O)[C@H](Cc1ccccc1)NC(=O)CNC(=O)[C@@H](C)NC(=O)[C@@H](N)Cc1ccc(O)cc1 |  |  |  | 138 | 59 | 27 | 230 | 4070 | 4100 | 3980 | 3800 | 55 | 24 | 9.5 | 55 | 
CCCC[C@H](NC(=O)[C@H](N)Cc1c[nH]c2ccccc12)C(=O)N[C@@H](CC(=O)O)C(=O)N[C@@H](Cc1ccccc1)C(=O)NNC(=O)[C@H](Cc1ccccc1)NC(=O)CNC(=O)[C@@H](C)NC(=O)[C@@H](N)Cc1ccc(O)cc1 |  |  |  | 3.24 | 1.4 | 9.4 | 26 | 10200 | 10000 | 9330 | 9300 | 1.2 | 0.51 | 9.6 | 81 | EC50 ([9]; read-out: Log EC50 (converted)): 9.77 nM
CCCC[C@H](NC(=O)[C@H](Cc1c[nH]c2ccccc12)NC(C)=O)C(=O)N[C@@H](CC(=O)O)C(=O)N[C@@H](Cc1ccccc1)C(=O)NNC(=O)[C@H](Cc1ccccc1)NC(=O)CNC(=O)[C@@H](C)NC(=O)[C@@H](N)Cc1ccc(O)cc1 |  |  |  | 53.7 | 23 | 54 | 36 |  |  | 1320 | 1300 | 61.7 | 26 | 76 | 28 | 
CCCC[C@H](NC(=O)[C@@H](Cc1c[nH]c2ccccc12)NC(=O)OC12CC3CC(CC(C3)C1)C2)C(=O)N[C@@H](CC(=O)O)C(=O)N[C@@H](Cc1ccccc1)C(=O)NNC(=O)[C@H](Cc1ccccc1)NC(=O)CNC(=O)[C@@H](C)NC(=O)[C@@H](N)Cc1ccc(O)cc1 |  |  |  | 0.417 | 0.23 | 27 | 38 | 851 | 840 | 562 | 560 | 195 | 88 | 10 | 640 | 
CCCC[C@H](NC(=O)[C@@H](Cc1c[nH]c2ccccc12)NC(=O)OC1C2CC3CC(C2)CC1C3)C(=O)N[C@@H](CC(=O)O)C(=O)N[C@@H](Cc1ccccc1)C(=O)NNC(=O)[C@H](Cc1ccccc1)NC(=O)CNC(=O)[C@@H](C)NC(=O)[C@@H](N)Cc1ccc(O)cc1 (some centres not stated) |  |  |  | 7.76 | 3.4 | 5.6 | 84 | 575 | 560 | 933 | 930 | 37.2 | 16 | 240 | 1200 | 
CCCC[C@H](NC(=O)[C@@H](Cc1c[nH]c2ccccc12)NC(=O)OC(C)(C)C)C(=O)N[C@@H](CC(=O)O)C(=O)N[C@@H](Cc1ccccc1)C(=O)NNC(=O)[C@H](Cc1ccccc1)NC(=O)CNC(=O)[C@@H](C)NC(=O)[C@@H](N)Cc1ccc(O)cc1 |  |  |  | 93.3 | 45 | 74 | 24 | 35500 | > 10000 | 10000 | > 10000 | 64.6 | 31 | 210 | 460 | 
